The values that follow come from ChEMBL document CHEMBL1143612, “Combinatorial optimization of isatin-beta-thiosemicarbazones as anti-poxvirus agents” (J Med Chem, 2005).

pEC50: −log10 of the molar value.

The test system of assay [1] is HFF. Nature of the assay: Half-maximal cytotoxic concentration in human foreskin fibroblast (HFF) cells. In kind it is functional. Put shortly: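 Primary HFF cells seeded at 2.5 × 10^4/well in 96-well plates 24 h ahead. Exposed 7 d at 37 °C to drug in MEM/2% FBS, 1:5 serial dilutions, final 100 to 0.032 µg/mL.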
Assay [2] concerns HFF. The experiment in a line: Effective concentration required to inhibit cowpox virus plaque formation in human foreskin fibroblast (HFF) cells. Format: functional, cell-based.
In assay [3] the test system is HFF. The experiment in a line: Effective concentration required to inhibit vaccinia virus plaque formation in human foreskin fibroblast (HFF) cells. In kind it is functional, cell-based.
The subject of assay [4] is HFF. Nature of the assay: Ratio of Effective concentration to inhibit cowpox virus plaque formation to that of half maximal cytotoxic concentration in human foreskin fibroblast (HFF) cells. Format: functional.
Assay [5] relates to HFF. Nature of the assay: Ratio of Effective concentration to inhibit vaccinia virus plaque formation to that of half maximal cytotoxic concentration in human foreskin fibroblast (HFF) cells. Format: functional.

Take `NC(=S)/N=N/c1c(O)[nH]c2ccccc12`: the CC50 in the assay on HFF [1] is > 454 µM. The pEC50 in the assay with HFF [2] is 4.22; in the assay on HFF [3], 4.85. Further, the SI with HFF [4] is given as >7.6; with HFF [5] it was >32.

On to `Nc1ccn(C[C@@H](CO)OCP(=O)(O)O)c(=O)n1.O.O` [CIDOFOVIR], for which the CC50 in the assay on HFF [1] was > 317 µM. Moreover, the negative-log EC50 (pEC50) with HFF [2] was 4.42; in the assay with HFF [3], 4.57. The SI is reported as >8.3 in the assay on HFF [4] and >12 in the assay on HFF [5].

Consider `CN1C(=O)/C(=N\NC(N)=S)c2ccccc21` [METHISAZONE], for which, in the assay on HFF [1], the CC50 is > 427 µM. The results for the pEC50 in the assay with HFF [2] and in the assay on HFF [3] were 4.85 and 5.48, respectively. Moreover, the SI in the assay with HFF [4] was >31; in the assay on HFF [5], >129.
